Experimental data: ChEMBL document CHEMBL1828531, “Pyrazol-3-propanoic acid derivatives as novel inhibitors of leukotriene biosynthesis in human neutrophils” (Eur J Med Chem, 2011)

What was measured:
[1] = target: T1, Polyunsaturated fatty acid 5-lipoxygenase (Homo sapiens) (UniProt P09917); test: Inhibition of 5-Lipoxygenase in arachidonic acid-stimulated human neutrophils assessed as residual activity at 10 uM after 15 mins by HPLC analysis in presence of A23187
T1 sequence (whole entry): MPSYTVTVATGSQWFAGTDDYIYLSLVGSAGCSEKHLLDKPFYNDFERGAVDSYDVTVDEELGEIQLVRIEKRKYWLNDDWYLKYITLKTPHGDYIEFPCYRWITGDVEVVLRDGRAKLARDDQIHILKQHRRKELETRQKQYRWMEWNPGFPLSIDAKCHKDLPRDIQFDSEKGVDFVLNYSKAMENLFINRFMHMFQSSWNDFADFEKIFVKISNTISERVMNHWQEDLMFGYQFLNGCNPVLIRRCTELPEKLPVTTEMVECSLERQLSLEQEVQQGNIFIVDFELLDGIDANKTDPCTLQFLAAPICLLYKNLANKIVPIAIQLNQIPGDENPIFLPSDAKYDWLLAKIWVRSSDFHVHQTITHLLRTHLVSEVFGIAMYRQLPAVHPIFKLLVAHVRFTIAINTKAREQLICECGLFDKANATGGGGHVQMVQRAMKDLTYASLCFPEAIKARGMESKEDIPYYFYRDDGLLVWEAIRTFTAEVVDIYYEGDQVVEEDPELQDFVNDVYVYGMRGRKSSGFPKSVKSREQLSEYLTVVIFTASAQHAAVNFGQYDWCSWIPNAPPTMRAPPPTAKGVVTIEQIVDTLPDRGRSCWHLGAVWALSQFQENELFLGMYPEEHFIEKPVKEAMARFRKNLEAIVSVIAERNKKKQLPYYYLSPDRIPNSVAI
Outline: (§1)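 Human neutrophils, 5 × 10^6/mL in PBS/glucose/1 mM CaCl2, preincubated 15 min at RT, then 2.5 µM A23187 plus 20 µM AA for 10 min at 37 °C. Methanol stop, PGB1 internal standard, HPLC of LTB4, its all-trans isomers and 5-H(p)ETE. Residual % versus 0.3% DMSO vehicle, mean ± SEM, n = 3–5. IC50 by linear interpolation from 4–5 concentrations.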

[2] = target: T2, Polyunsaturated fatty acid 5-lipoxygenase (Homo sapiens, UniProt P09917); test: Inhibition of 5-Lipoxygenase in arachidonic acid-stimulated human neutrophils after 15 mins by HPLC analysis in presence of A23187; outline: as §1
T2 sequence (P09917 whole entry): T1 sequence (whole entry)

[3] = target: T2, Polyunsaturated fatty acid 5-lipoxygenase; test: Inhibition of recombinant human 5-Lipoxygenase expressed in Escherichia coli lysate after 10 mins by HPLC analysis
Outline: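 Human 5-LO expressed at 30 °C in E. coli MV1190 (pT3-5LO); lysate 40,000 g supernatant in PBS pH 7.4 with 1 mM EDTA. Preincubated with compound 10 min at 4 °C, warmed 30 s at 37 °C. Started with 2 mM CaCl2 plus 20 µM AA, 10 min at 37 °C. Methanol stop, HPLC. Residual % versus 0.3% DMSO vehicle, n = 3–5.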

[4] = target: T3, Prostaglandin G/H synthase 1 (Homo sapiens, UniProt P23219); test: Inhibition of COX1-mediated 12-HHT production in human platelet assessed as residual activity at 10 uM after 5 mins by HPLC analysis
T3 sequence (P23219 whole entry): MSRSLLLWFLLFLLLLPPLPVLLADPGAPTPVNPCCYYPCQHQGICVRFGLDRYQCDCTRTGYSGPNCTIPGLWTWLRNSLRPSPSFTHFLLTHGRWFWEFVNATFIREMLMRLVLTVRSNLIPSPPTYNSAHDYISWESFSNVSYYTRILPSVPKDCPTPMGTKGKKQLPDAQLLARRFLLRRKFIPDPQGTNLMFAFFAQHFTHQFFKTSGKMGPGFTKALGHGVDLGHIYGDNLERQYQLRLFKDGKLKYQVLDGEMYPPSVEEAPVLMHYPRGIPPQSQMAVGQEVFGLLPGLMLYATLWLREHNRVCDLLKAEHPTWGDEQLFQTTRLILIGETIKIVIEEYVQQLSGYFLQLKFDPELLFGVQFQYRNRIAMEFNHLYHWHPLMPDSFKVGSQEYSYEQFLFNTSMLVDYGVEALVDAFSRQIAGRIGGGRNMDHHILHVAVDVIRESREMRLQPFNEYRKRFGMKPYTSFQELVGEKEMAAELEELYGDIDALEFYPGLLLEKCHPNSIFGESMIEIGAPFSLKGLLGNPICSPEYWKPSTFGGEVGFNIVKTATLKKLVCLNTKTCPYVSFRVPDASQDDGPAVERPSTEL
Outline: (§2)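 Washed human platelets, 10^8/mL in PBS with 1 mM CaCl2, preincubated with compound 4 min at 4 °C then 1 min at 37 °C. 5 µM AA added for 5 min at 37 °C. Methanol/HCl stop, PGB1 added, 12-HHT by HPLC. Residual activity at 10 µM. IC50 by interpolation from 4–5 concentrations.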

[5] = target: T4, Prostaglandin G/H synthase 2 (Homo sapiens) (UniProt P35354); test: Inhibition of COX2-mediated 6-keto PGF1alpha production in IL1-beta stimulated human A549 cells assessed as residual activity at 10 uM after 10 mins by EIA; assay type: cell-based
T4 sequence (whole entry): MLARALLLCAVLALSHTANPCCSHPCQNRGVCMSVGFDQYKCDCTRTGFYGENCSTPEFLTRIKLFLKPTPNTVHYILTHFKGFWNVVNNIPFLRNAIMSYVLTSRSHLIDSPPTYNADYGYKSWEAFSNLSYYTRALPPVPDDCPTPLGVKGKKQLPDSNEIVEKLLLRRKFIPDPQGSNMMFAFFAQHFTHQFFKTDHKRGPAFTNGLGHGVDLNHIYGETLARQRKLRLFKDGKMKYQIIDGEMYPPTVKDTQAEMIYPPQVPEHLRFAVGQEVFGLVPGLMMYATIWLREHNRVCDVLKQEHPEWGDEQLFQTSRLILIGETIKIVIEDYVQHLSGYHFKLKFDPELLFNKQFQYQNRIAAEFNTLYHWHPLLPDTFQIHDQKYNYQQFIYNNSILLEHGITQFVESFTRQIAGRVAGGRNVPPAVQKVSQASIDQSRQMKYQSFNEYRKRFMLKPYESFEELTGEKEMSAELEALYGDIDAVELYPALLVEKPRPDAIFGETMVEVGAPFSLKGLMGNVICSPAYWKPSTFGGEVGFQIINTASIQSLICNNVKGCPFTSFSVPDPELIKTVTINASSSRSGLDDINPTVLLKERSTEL
Outline: (§3)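 A549 cells stimulated with IL-1β (1 ng/ml) 72 h in DMEM with 2% FCS, trypsinized and washed. 10^6 cells/mL PBS with 1 mM CaCl2 preincubated with compound 10 min at 37 °C. 3 µM AA added for 15 min at 37 °C, stopped on ice. 6-keto PGF1α in supernatant measured by EIA.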

[6] = target: T3, Prostaglandin G/H synthase 1; test: Inhibition of COX1-mediated 12-HHT production in human platelet after 5 mins by HPLC analysis; outline: as §2
[7] = target: T5, Prostaglandin G/H synthase 2 (Homo sapiens, UniProt P35354); test: Inhibition of COX2-mediated 6-keto PGF1alpha production in IL1-beta stimulated human A549 cells after 10 mins by EIA; assay type: cell-based; outline: as §3
T5 sequence (P35354 whole entry): T4 sequence (whole entry)

A549 = test: Inhibition of mPGES1-mediated PGE2 production in IL1-beta stimulated human A549 cells assessed as residual activity at 10 uM after 15 mins; assay type: cell-based
Outline: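 Microsomes from IL-1β (1 ng/ml, 72 h) stimulated A549 cells, diluted in 0.1 M potassium phosphate pH 7.4 with 2.5 mM glutathione. Compound or 1% DMSO added, 15 min at 4 °C. Started with 20 µM PGH2 (final), 1 min at 4 °C. Stopped with FeCl2/citric acid containing 11β-PGE2 internal standard. PGE2 by RP-C18 solid-phase extraction and peak integration.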

SMILES	Activity [1]	IC50 [2]	IC50 [3]	Activity [4]	Activity [5]	IC50 [6]	IC50 [7]	Activity (A549)
CCOC(=O)C1CCN(C(=O)CCc2cc(-c3ccc(C)cc3)n(-c3ccc4ccccc4n3)n2)CC1	25.8%	4 µM	> 10 µM	15.9%	66.3%	0.9 µM	> 10 µM	84%
Cc1ccc(-c2cc(CCC(=O)Oc3ccc(C(C)C)cc3)nn2-c2ccc(Cl)nn2)cc1	46.4%	8 µM	> 10 µM	51.1%	99.9%	> 10 µM	> 10 µM	91.4%
CCOC(=O)C1CCN(C(=O)CCc2cc(-c3ccc(C(F)(F)F)cc3)n(-c3ccc(Cl)nn3)n2)CC1	62%	15 µM	> 10 µM	102%	78.6%	> 10 µM	> 10 µM	103%
Cc1ccc(-c2cc(CCC(=O)Oc3ccc(C(C)C)cc3)nn2-c2ccc3ccccc3n2)cc1	65.4%	> 10 µM	> 10 µM	–	97%	0.014 µM	> 10 µM	88%

Compounds with a lower IC50 [2], results first:

Activity [1]	IC50 [2]	IC50 [3]	Activity [4]	Activity [5]	IC50 [6]	IC50 [7]	SMILES	Activity (A549)
13.5%	2.7 µM	> 10 µM	21%	97%	2.5 µM	> 10 µM	Cc1ccc(-c2cc(CCC(=O)N3CCN(Cc4ccc(C(C)(C)C)cc4)CC3)nn2-c2ccccc2)cc1	84.6%
16.4%	3.5 µM	> 10 µM	8.2%	79%	0.041 µM	> 10 µM	Cc1ccc(-c2cc(CCC(=O)N3CCN(Cc4ccc(C(C)(C)C)cc4)CC3)nn2-c2ccc3ccccc3n2)cc1	75%
6.7%	2.4 µM	> 10 µM	57.1%	86.3%	> 10 µM	> 10 µM	CCOC(=O)C1CCN(C(=O)CCc2cc(-c3ccc(C)cc3)n(-c3ccccc3)n2)CC1	82.6%
23.4%	1.6 µM	> 10 µM	82.9%	84.2%	> 10 µM	> 10 µM	CC(C)(C)c1ccc(CN2CCN(C(=O)CCc3cc(-c4ccc(F)cc4)n(-c4ccc(Cl)nn4)n3)CC2)cc1	75.6%
20.4%	2 µM	> 10 µM	10.6%	111%	0.3 µM	> 10 µM	Cc1ccc(-c2cc(CCC(=O)Oc3ccc(C(C)C)cc3)nn2-c2ccccc2)cc1	108%
